In ChEMBL document CHEMBL3271939, “Studies of antitumor agents. 1. Resolution of racemic 1-(tetrahydro-2-furanyl)-k-fluorouracil into the R and S isomers and examination of the biological activities of the isomers” (J Med Chem, 1977):
In brackets after ≈: the same amount, converted by molar mass.

How the values were obtained:
Staphylococcus aureus = experiment: Antibacterial activity against Staphylococcus aureus ATCC 6538P assessed as growth inhibition after 24 hrs by plate dilution method; type: functional
Method in brief: (§1)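 MIC determined by standard plate dilution in defined medium […], plates incubated 37 °C for 24 h.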

[1] = Drug metabolism in mouse liver microsomes assessed as fluorouracil release by measuring antibacterial activity against Staphylococcus aureus 209P at 200 ug after 4 hrs by thin layer cup method; type: ADME
Method in brief: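 Mouse liver microsome fraction suspended in 10 mM phosphate buffer pH 7.4 with 1.15% KCl (equivalent to 25% homogenate); 0.8 mL suspension plus 200 µg isomer in 1 mL, no NADPH, 37 °C for 4 h. Unchanged substrate removed by CHCl3 extraction; released FU in neutralized aqueous layer quantified by antibacterial activity against S. aureus 209P, thin-layer-cup method.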

Brevundimonas diminuta = experiment: Antibacterial activity against Pseudomonas diminuta IAM 1513 assessed as growth inhibition after 24 hrs by plate dilution method; type: functional; conditions: IAM 1513, 24 h; method in brief: as §1
Micrococcus flavus = experiment: Antibacterial activity against Micrococcus flavus ATCC 10240 assessed as growth inhibition after 24 hrs by plate dilution method; type: functional; conditions: ATCC 10240, 24 h; method in brief: as §1
Micrococcus luteus = experiment: Antibacterial activity against Sarcina lutea ATCC 9341 assessed as growth inhibition after 24 hrs by plate dilution method; type: functional; conditions: ATCC 9341, 24 h; method in brief: as §1
Klebsiella pneumoniae = experiment: Antibacterial activity against Klebsiella pneumoniae ATCC 10031 assessed as growth inhibition after 24 hrs by plate dilution method; type: functional; conditions: ATCC 10031, 24 h; method in brief: as §1
YOSHIDA [2] = experiment: Antitumor activity against rat Yoshida cells allografted in Donryu rat assessed as inhibition of tumor growth at 90 mg/kg, ip administered daily for 7 days starting 24 hrs after tumor inoculation measured on 10th day post-tumor inoculation; type: functional; conditions: route intraperitoneal, read-out: TGI
Method in brief: (§2)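 Male Donryu rats (120 ± 5 g) inoculated s.c. in inguinal region with 5×10^6 AH-130 carcinoma or Yoshida sarcoma cells per rat; drug 90 mg/kg i.p. daily for 7 days starting 24 h later; six animals per group. Body weight and tumor weight measured on day 10 after inoculation; tumor weight compared with untreated control group to give % inhibition.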

Escherichia coli = experiment: Antibacterial activity against Escherichia coli NIHJ assessed as growth inhibition after 24 hrs by plate dilution method; type: functional; method in brief: as §1
[3] = Drug metabolism in mouse liver microsomes assessed as fluorouracil release by measuring antibacterial activity against Staphylococcus aureus 209P at 200 ug after 4 hrs by thin layer cup method in presence of NADPH; type: ADME
Method in brief: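 Mouse liver microsomes in 10 mM phosphate buffer pH 7.4, 1.15% KCl (25% homogenate equivalent); 0.8 mL suspension, 0.1 mL of 50 mM NADPH stock, 200 µg isomer, made to 1 mL; 37 °C, 4 h. After CHCl3 extraction of unchanged substrate, FU in neutralized aqueous phase bioassayed against S. aureus 209P by thin-layer-cup method.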

Rattus norvegicus [4] = experiment: Toxicity in Donryu rat allografted with rat AH-130 cells assessed as body weight at 90 mg/kg, ip administered daily for 7 days starting 24 hrs after tumor inoculation measured on 10th day post-tumor inoculation (reference value: 64.1 gms); type: organism-based; parameters: dose 90 mg/kg, route intraperitoneal; conditions: in vivo; method in brief: as §2
[5] = Antitumor activity against rat AH-130 cells allografted in Donryu rat assessed as inhibition of tumor growth at 90 mg/kg, ip administered daily for 7 days starting 24 hrs after tumor inoculation measured on 10th day post-tumor inoculation; type: functional; conditions: route intraperitoneal, read-out: TGI; method in brief: as §2
Rattus norvegicus [6] = experiment: Toxicity in Donryu rat allografted with rat Yoshida cells assessed as body weight at 90 mg/kg, ip administered daily for 7 days starting 24 hrs after tumor inoculation measured on 10th day post-tumor inoculation (reference value: 53 gms); type: organism-based; parameters: dose 90 mg/kg, route intraperitoneal; conditions: in vivo; method in brief: as §2
[7] = Antitumor activity against rat AH-130 cells allografted in Donryu rat assessed as tumor weight at 90 mg/kg, ip administered daily for 7 days starting 24 hrs after tumor inoculation measured on 10th day post-tumor inoculation (reference value: 4.73 +/- 1.19 gms); type: functional; conditions: route intraperitoneal; method in brief: as §2
Bacillus subtilis = experiment: Antibacterial activity against Bacillus subtilis ATCC 6633 assessed as growth inhibition after 24 hrs by plate dilution method; type: functional; conditions: ATCC 6633, 24 h; method in brief: as §1
YOSHIDA [8] = experiment: Antitumor activity against rat Yoshida cells allografted in Donryu rat assessed as tumor weight at 90 mg/kg, ip administered daily for 7 days starting 24 hrs after tumor inoculation measured on 10th day post-tumor inoculation (reference value: 3.65 +/- 0.60 gms); type: functional; conditions: route intraperitoneal; method in brief: as §2
Proteus vulgaris = experiment: Antibacterial activity against Proteus vulgaris IFO 3045 assessed as growth inhibition after 24 hrs by plate dilution method; type: functional; conditions: IFO 3045, 24 h; method in brief: as §1

| SMILES | MIC (Staphylococcus aureus) [µM] | Drug metabolism [1] [µg/mL] | MIC (Brevundimonas diminuta) [µM] | MIC (Micrococcus flavus) [µM] | MIC (Micrococcus luteus) [µM] | MIC (Klebsiella pneumoniae) [µM] | inhibition in vivo at 90 mg/kg (YOSHIDA [2]) [%] | MIC (Escherichia coli) [µM] | Drug metabolism [3] [µg/mL] | Activity (Rattus norvegicus [4]) [g] | inhibition in vivo at 90 mg/kg [5] [%] | Activity (Rattus norvegicus [6]) [g] | Activity [7] [g] | MIC (Bacillus subtilis) [µM] | Activity (YOSHIDA [8]) [g] | MIC (Proteus vulgaris) [µM] |
| --- | --- | --- | --- | --- | --- | --- | --- | --- | --- | --- | --- | --- | --- | --- | --- | --- |
| O=c1[nH]c(=O)n([C@H]2CCCO2)cc1F | 12 (≈ 2.4 µg/mL) | 0.51 | > 1000 | 750 (≈ 150 µg/mL) | 6 (≈ 1.2 µg/mL) | > 1000 | 33.7 | > 1000 | 10.32 | 40.2 | 61.5 | 42 | 1.82 | 780 (≈ 156 µg/mL) | 2.42 | > 1000 |
| O=c1[nH]c(=O)n([C@@H]2CCCO2)cc1F | 12 (≈ 2.4 µg/mL) | 0.72 | > 1000 | 375 (≈ 75.1 µg/mL) | 12 (≈ 2.4 µg/mL) | > 1000 | 40.6 | > 1000 | 13.16 | 33 | 71.9 | 39.3 | 1.33 | > 1000 | 2.17 | > 1000 |
| O=c1[nH]c(=O)n(C2CCCO2)cc1F (racemic) [TEGAFUR] | 12 (≈ 2.4 µg/mL) | – | > 1000 | 750 (≈ 150 µg/mL) | 12 (≈ 2.4 µg/mL) | > 1000 | 38.9 | > 1000 | – | 33 | 51.4 | 33.2 | 2.3 | 780 (≈ 156 µg/mL) | 2.23 | > 1000 |
| O=c1[nH]cc(F)c(=O)[nH]1 [FLUOROURACIL] | 0.0723 (≈ 0.0094 µg/mL) | – | > 1000 | 0.00425 (≈ 0.000553 µg/mL) | 0.0723 (≈ 0.0094 µg/mL) | 601 (≈ 78.2 µg/mL) | – | 18.6 (≈ 2.42 µg/mL) | – | – | – | – | – | 4.62 (≈ 0.601 µg/mL) | – | 18.5 (≈ 2.41 µg/mL) |
